From PubChem
Scp1 inh – Scp-1 phosphatase inhibitors, primary screen, biochemical, colorimetric, uHTS | inhibition, % at 20 µM | Carboxy-terminal domain RNA polymerase II polypeptide A small phosphatase 1 (Homo … | Recombinant Scp1, phosphopeptide, malachite green phosphate absorbance | hit rate 0.88% among 340,000;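 active = inhibition above about 50% at 20 µM, limit read from the data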;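 also: plate controls were DMSO wells with enzyme for no effect and wells lacking enzyme for full effect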
Target sequence (Q9GZU7 76-261 limits assumed): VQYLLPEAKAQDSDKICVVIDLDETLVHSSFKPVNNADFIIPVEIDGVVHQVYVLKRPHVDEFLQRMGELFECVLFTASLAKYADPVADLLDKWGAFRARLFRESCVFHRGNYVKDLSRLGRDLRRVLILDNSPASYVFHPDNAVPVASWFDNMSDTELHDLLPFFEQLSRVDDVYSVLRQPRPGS
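Test system: SCP-1 catalytic domain; Buffer or medium: Acidic Tris acetate buffer with magnesium and detergent; Also added: Phosphorylated 17-residue peptide substrate; Compound: single 20 µM dose, 1% DMSO; Schedule: enzyme reaction 45 min at room temperature, colour 5 min, stabilisation 30 min; Signal: Phosphate-binding colour reagent, absorbance read at 630 nm.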
SUMO1-SIM PPI – modulators of SUMO1 protein-protein interactions, primary screen, biochemical, uHTS; Small ubiquitin-related modifier 1 (Homo sapiens), P63165; SUMO1 binding to a labelled peptide, TR-FRET, 1 h; inhibition, % at 20 µM; hit rate 0.33% among 360,000; AID 602429, 2012; in the data active = inhibition above about 37%
Target sequence (P63165 whole entry, looked up): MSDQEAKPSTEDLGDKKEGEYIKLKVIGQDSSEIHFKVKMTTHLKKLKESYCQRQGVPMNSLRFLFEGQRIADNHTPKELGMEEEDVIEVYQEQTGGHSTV
LMPTP inh – LMPTP phosphatase inhibitors, primary screen, biochemical, fluorescence intensity, uHTS | inhibition, % at 20 µM | recombinant LMPTP-A, OMFP fluorogenic substrate | hit rate 0.22% among 360,000;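 active = compounds that cut the enzyme signal by at least half of the control window in the single-dose screen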;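 also: plate controls were DMSO wells with enzyme plus substrate for no effect and substrate without enzyme for full effect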
Target sequence (P24666 whole entry, looked up): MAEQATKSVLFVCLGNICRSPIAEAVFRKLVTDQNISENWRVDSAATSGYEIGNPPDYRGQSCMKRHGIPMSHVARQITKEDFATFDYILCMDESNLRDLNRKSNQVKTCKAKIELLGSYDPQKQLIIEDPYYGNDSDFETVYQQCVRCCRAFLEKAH
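Assay system: LMPTP-A enzyme. Input: 0.625 nM LMPTP-A final. Probe or stimulus: 400 µM OMFP. Compound dosing: single 20 µM dose. Schedule: 50 min dark incubation at room temperature. Detection: fluorescence intensity of OMFP turnover product. Read-out: percent inhibition versus substrate-only and uninhibited controls. Benchmarks: no-enzyme low control, uninhibited high control.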
DNMT1 block – human DNMT1 methyltransferase inhibitors, primary screen, biochemical, molecular beacon, fluorescence, HinP1I cleavage, uHTS | inhibition (reported as % activation of signal), % at 10 µM | DNA (cytosine-5)-methyltransferase 1 (Homo sapiens), P26358 | hit rate 0.83% among 360,000; in the data active = inhibition above about 50%
STEP inh – STEP phosphatase inhibitors, primary screen, biochemical, fluorescence intensity, uHTS | Tyrosine-protein phosphatase non-receptor type 5 (Homo sapiens), P54829 | recombinant STEP, OMFP fluorogenic substrate | inhibition, % at 20 µM | hit rate 0.25% among 360,000;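 active = inhibition at 20 µM, scaled per plate between control wells, above about 37%, limit read from the data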;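 also: 0% = DMSO with enzyme and substrate and 100% = substrate only without enzyme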
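Material: STEP (striatal-enriched tyrosine phosphatase) enzyme, cell-free; Compound dosing: 20 µM single dose in 1% DMSO; Technique: fluorescence read at 480 nm ex / 540 nm em; Times: reaction 20 min, ambient temperature; Medium: 50 mM Bis-Tris pH 6.0 with 2.5 mM DTT and 0.005% Tween 20; Also added: OMFP at 25 µM.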
Scp-1 conf – Scp-1 phosphatase inhibitors, retest, confirmation, biochemical, colorimetric, single concentration; shares compounds with Scp1 inh; recombinant SCP-1 catalytic domain, phosphate release, malachite green absorbance; inhibition, % at 20 µM; hit rate 61% among 2,500; AID 540281, 2011;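 also: plate controls were DMSO with enzyme for no effect and buffer wells lacking enzyme for full effect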
Scp-1 MG ctr – colorimetric readout interference by compounds, confirmation, artefact control for Scp-1 inhibitor project, biochemical, single concentration. shares compounds with Scp1 inh. Colorimetric interference counterscreen, malachite green absorbance 630 nm. apparent inhibition (interference), % at 20 µM. 2,500 tested, under 10 active;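 also: compounds added after enzyme reaction finished so only phosphate colour detection is probed; plate controls were DMSO wells with completed Scp-1 reaction for no effect and substrate wells lacking enzyme for full effect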
Scp1 DSF – Scp-1 binding by thermal shift, confirmation, orthogonal assay for Scp-1 inhibitor project, biophysical, differential scanning fluorimetry; shares compounds with Scp1 inh; Recombinant SCP1, Sypro Orange thermal shift Tm; thermal shift relative to vanadate control, % at 40 µM; hit rate 25% among 1,500;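 active = substances whose mean melting-temperature shift, as a percentage of the reference inhibitor's shift, reaches about 5.3%, limit read from the data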;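 also: 0% = Tm of DMSO wells and 100% = Tm with sodium orthovanadate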
* hit, by the source's call; / = not tested or not shown. This is a sample that favours compounds with a hit; in the whole collection about 1.7% have one here.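 The calls were made as follows, unless noted: active = inhibition of at least 30% at 20 µM; inactive = the rest.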

SMILES | Scp1 inh | SUMO1-SIM PPI | LMPTP inh | DNMT1 block | STEP inh | Scp-1 conf | Scp-1 MG ctr | others
Cc1ccc(S(=O)(=O)N2C[C@H]3[C@H]4C(=O)N(c5ccccc5)C(=O)[C@H]4C[C@H](OC(=O)NC4CC4)[C@@]3(O)C2)cc1 | / | -1 | -1 | 0 | -2 | / | /
C[C@@H]1CN([C@H](C)CO)C(=O)Cc2cc(NS(=O)(=O)c3cn(C)cn3)ccc2O[C@H]1CN(C)S(=O)(=O)c1ccc(Cl)cc1 | 65* | 1 | 0 | 4 | -1 | 0 | -20
O=C(Nc1ccc2oc(-c3cccnc3)nc2c1)c1ccc2c(c1)OCCO2 | 52* | 11 | 54* | 39 | 38 | 45* | -5 | Scp1 DSF=-4
COc1ccc2c(c1)c(=O)oc1c(C)c(OCc3cc(C(=O)O)oc3C)ccc12 | 93* | 26 | 4 | 20 | 6 | 94* | 1 | Scp1 DSF=3
CN(C)c1cc2c3ccccc3n(C)c2cc1N | 3 | 4 | 0 | -10 | 0 | / | /
Cc1ccc(CNC(=O)c2ccc(Cl)c(S(N)(=O)=O)c2)n1C | -9 | -5 | -1 | -9 | 2 | / | /
CCOC(=O)[C@]12Cc3c(cc(OC)c(OC)c3OC)[C@H]1N(C1CCCCC1)C(=O)c1cc(OC)ccc12 | / | 3 | 1 | / | / | / | /
O=C(COC(=O)c1ccc(S(=O)(=O)N2CCCCC2)cc1)NCc1ccco1 | 54* | 3 | -1 | 14 | 3 | 73* | -6 | Scp1 DSF=3
CCCCCCCCN1C(=O)[C@H](CC(=O)NCCCOC)C[C@@]2(C(=O)OCC)CCCC=C12 | / | 7 | 0 | / | / | / | /
O=C(O)c1sc(C(=O)O)c(-c2ccccc2)c1-c1ccccc1 | / | 7 | -3 | 1 | -4 | / | /
COc1cc(NC(=S)N2CCN(CCO)CC2)c(OC)cc1Cl | -4 | 1 | -2 | -4 | 3 | / | /
O=C(NC1CCCC1)c1cc(-c2cccc(Cl)c2)on1 | -3 | -3 | 0 | 3 | 0 | / | /
CC(=O)NC1=NC(=O)/C(=C/c2cc(C)n(-c3cccc(C(=O)O)c3)c2C)S1 | 72* | 23 | 16 | 93* | 34 | 53* | -21 | Scp1 DSF=5.3*
Cc1ccc(C(=O)NCCN2CCNC2=O)cc1 | -18 | 3 | -1 | 1 | 4 | -11 | -7
Cc1ccc(CNC(=O)CNC(=O)c2ccc(C(C)(C)C)cc2)n1C | -1 | -4 | -1 | -6 | 1 | / | /
O=c1c2cc(-c3ccccc3)sc2nc2n1N=C(c1ccccc1)CS2 | 108* | 29 | 42 | 19 | 6 | 59* | -25 | Scp1 DSF=1
[O-][n+]1ccc(C(O)c2ccccc2)cc1 (centres undefined) | 6 | 3 | 0 | -3 | -2 | / | /
CC(C)NC(=O)c1cc2c(=O)n3ccccc3nc2s1 | 64* | 5 | 0 | -3 | -4 | -19 | -19
COc1ccc(/C=N/NC(=O)CCn2c3ccccc3c3ccccc32)cc1O | 56* | -6 | 3 | -6 | -3 | -19 | -14
CC(=O)Nc1ccc(NC(=O)CCc2nc3sc4c(c3c(=O)[nH]2)CCCC4)cc1 | 17 | 0 | 2 | 6 | 3 | / | /
COc1cccc(-n2c(SCC(=O)N3CCc4ccccc43)nnc2-c2c[nH]c3ccccc23)c1 | -4 | 4 | 1 | 27 | 5 | / | /
O=C(/C=C\Nc1ccc2c(c1)OCO2)c1ccc(Cl)s1 | 91* | -7 | 63* | 8 | 2 | 75* | 0 | Scp1 DSF=0
S=C(NCCN1CCOCC1)Nc1ccc(Cl)cc1Cl | -7 | 2 | -3 | 3 | 1 | / | /
O=C(CCN1C(=O)/C(=C\C=C\c2ccccc2)SC1=S)Nc1cccc(C(=O)O)c1 | 85* | 11 | 46 | 16 | 15 | 75* | -19 | Scp1 DSF=11*
CCNc1nnc(SCC(=O)N2c3ccccc3NC(=O)CC2C)s1 (centres undefined) | 0 | -1 | -1 | -4 | 2 | / | /
SMILES | Scp1 inh | SUMO1-SIM PPI | LMPTP inh | DNMT1 block | STEP inh | Scp-1 conf | Scp-1 MG ctr | others
CCc1nc2c(OCc3ccccc3C(=O)OC)cccn2c1N(C)C(=O)CC(C)C | / | 1 | 0 | 0 | 0 | / | /
CC(=O)c1ccc(S(=O)(=O)N2Cc3ccccc3CC2C(=O)O)cc1 (centres undefined) | 82* | 17 | 0 | 37 | 8 | 64* | -16 | Scp1 DSF=-1
O=C(NC1CC2CCC(C1)N2Cc1ccccc1)c1ccccc1Br (centres undefined) | -4 | 1 | -2 | 0 | 1 | / | /
Cc1c(CC(=O)N[C@@H](CCCNC(N)=O)C(=O)O)c(=O)oc2cc3oc4c(c3cc12)CCCC4 | / | 2 | -1 | 0 | 1 | / | /
O=C(NCc1ccccc1)C(c1ccc(F)cc1)N1CCN(c2ccccc2F)CC1 (centres undefined) | / | 4 | 0 | / | / | / | /
CCOc1ccc(C(C)=O)cc1Cn1c(=O)oc2ccccc21 | -10 | 10 | 1 | -4 | -2 | / | /
N#Cc1c(SCC(=O)Nc2cccc(F)c2)sc2c(O)cc(=O)[nH]c12 | 58* | 7 | 26 | 29 | 12 | 60* | -10 | Scp1 DSF=7.7*
Cc1cc(C(C)(C)C)cc(CN2CCN(S(=O)(=O)c3cccs3)CC2)c1O | / | -8 | 4 | 2 | 1 | / | /
COc1ccc(S(=O)(=O)Nc2ccc(C)c(S(=O)(=O)N3CCOCC3)c2)cc1[N+](=O)[O-] | -4 | -17 | 0 | 2 | 5 | / | /
Fc1cccc(NCCc2c[nH]c3ccccc23)n1 | 4 | 5 | 1 | -4 | -1 | / | /
Cc1nc(NC(=O)CC(C)C)sc1-c1csc(Nc2ccc(Cl)cc2Cl)n1 | 2 | 4 | 1 | -28 | -3 | / | /
COc1cccc(-c2cc(=O)c3cc(NC(=O)c4ccccc4)ccc3[nH]2)c1 | -1 | 0 | -2 | 6 | -1 | / | /
